Data as given in ChEMBL document CHEMBL1124865, “Synthesis and biological evaluation of a series of parenteral 3'-quaternary ammonium cephalosporins” (J Med Chem, 1990).
≈ marks a conversion by molar mass, not a printed value.

Experiments:
Type in all cases: functional
[1] = test system: Escherichia coli; assay: Antibacterial activity against Escherichia coli EC14; settings: Escherichia coli; read-out: MIC
[2] = test system: Pseudomonas aeruginosa; assay: Antibacterial activity against Pseudomonas aeruginosa X528; settings: Pseudomonas aeruginosa; read-out: MIC
[3] = test system: Enterococcus faecium; assay: Antibacterial activity against Enterococcus faecium; settings: Enterococcus faecium; read-out: MIC
[4] = test system: Staphylococcus aureus; assay: Antibacterial activity against penicillin G resistance Staphylococcus aureus; settings: Staphylococcus aureus; read-out: MIC
[5] = test system: Staphylococcus aureus; assay: Antibacterial activity against penicillin G susceptible Staphylococcus aureus; settings: Staphylococcus aureus; read-out: MIC
[6] = test system: Pseudomonas aeruginosa; assay: Antibacterial activity against Pseudomonas aeruginosa PS18; settings: Pseudomonas aeruginosa; read-out: MIC
[7] = test system: Enterobacter cloacae; assay: Antibacterial activity against Enterobacter cloacae 265A; settings: Enterobacter cloacae; read-out: MIC
[8] = test system: Pseudomonas aeruginosa; assay: In vitro relative hydrolysis rate against Pseudomonas Id
How it was run: (§1)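 Spectrophotometric hydrolysis at 265 nm, substrate exposed to partially purified cell-free β-lactamase preparations; rate expressed as percentage of the cephaloridine rate.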

[9] = test system: Escherichia coli; assay: In vitro relative hydrolysis rate against Escherichia coli IIIa; how it was run: as §1
[10] = test system: Klebsiella pneumoniae; assay: In vitro relative hydrolysis rate against Klebsiella IV; how it was run: as §1
[11] = test system: Klebsiella pneumoniae; assay: Antibacterial activity against Klebsiella pneumoniae X26; settings: Klebsiella pneumoniae; read-out: MIC
[12] = test system: Streptococcus pyogenes; assay: Antibacterial activity against Streptococcus pyogenes; settings: Streptococcus pyogenes; read-out: MIC
[13] = test system: Staphylococcus aureus; assay: In vitro relative hydrolysis rate against Staphylococcus aureus; how it was run: as §1
[14] = test system: Enterobacter cloacae; assay: Antibacterial activity against Enterobacter cloacae EB5; settings: Enterobacter cloacae; read-out: MIC
[15] = test system: Klebsiella pneumoniae; assay: microbe, parasite or virus in culture; settings: Klebsiella pneumoniae; read-out: MIC
[16] = test system: Streptococcus pneumoniae; assay: Antibacterial activity against Streptococcus pneumoniae; settings: Streptococcus pneumoniae; read-out: MIC
[17] = test system: Escherichia coli; assay: Antibacterial activity against Escherichia coli TEM; settings: Escherichia coli; read-out: MIC
[18] = test system: Serratia marcescens; assay: Antibacterial activity against Serratia marcescens SE3; settings: Serratia marcescens; read-out: MIC
[19] = test system: Enterobacter cloacae; assay: In vitro relative hydrolysis rate against Enterobacter Ia; how it was run: as §1
[20] = test system: Escherichia coli; assay: In vivo efficacy against Escherichia coli infected mice treated at 1 hr and 5 hr post infection; settings: Escherichia coli; read-out: ED50
[21] = test system: Pseudomonas aeruginosa; assay: In vivo efficacy against Pseudomonas aeruginosa infections in mice; settings: Pseudomonas aeruginosa; read-out: MIC
[22] = test system: Staphylococcus aureus; assay: In vivo efficacy against Staphylococcus aureus infections in mice; settings: Staphylococcus aureus; read-out: MIC
[23] = test system: Staphylococcus aureus; assay: In vivo efficacy against Staphylococcus aureus infected mice treated at 1 hr and 5 hr post infection; settings: Staphylococcus aureus; read-out: ED50
[24] = test system: Pseudomonas aeruginosa; assay: In vivo efficacy against Pseudomonas aeruginosa infected mice treated at 1 hr and 5 hr post infection; settings: Pseudomonas aeruginosa; read-out: ED50
[25] = test system: Escherichia coli; assay: In vivo efficacy against Escherichia coli infections in mice; settings: Escherichia coli; read-out: MIC
[26] = organism: Cavia porcellus; assay: In vitro relative anticholinergic potential in isolated guinea pig trachea
How it was run: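 Guinea pig trachea in Krebs' solution at 37.5 °C, 95% O2/5% CO2, pH 7.4, 2 g resting tension. Cumulative carbachol log dose-response curve (3-fold steps) run before and 30 min after adding antagonist at 1 mM. […] Tukey test on log2 dose ratios.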

Structure (SMILES)	MIC [1] [µg/mL]	MIC [2] [µg/mL]	MIC [3] [µg/mL]	MIC [4] [µg/mL]	MIC [5] [µg/mL]	MIC [6] [µg/mL]	MIC [7] [µg/mL]	MIC [11] [µg/mL]	MIC [12] [µg/mL]	MIC [14] [µg/mL]	MIC [15] [µg/mL]	MIC [16] [µg/mL]	MIC [17] [µg/mL]	MIC [18] [µg/mL]	ED50 [20] [mg/kg]	MIC [21] [µg/mL]	MIC [22] [µg/mL]	ED50 [23] [mg/kg]	ED50 [24] [mg/kg]	MIC [25] [µg/mL]	also measured
CO/N=C(\C(=O)N[C@@H]1C(=O)N2C(C(=O)[O-])=C(C[n+]3cc(C)cc(C)c3)CS[C@H]12)c1csc(N)n1	0.06 (≈ 0.119 µM)	4 (≈ 7.96 µM)	> 128	2 (≈ 3.98 µM)	1 (≈ 1.99 µM)	8 (≈ 15.9 µM)	8 (≈ 15.9 µM)	0.03 (≈ 0.0597 µM)	< 0.008	0.125 (≈ 0.249 µM)	8 (≈ 15.9 µM)	0.03 (≈ 0.0597 µM)	0.06 (≈ 0.119 µM)	0.125 (≈ 0.249 µM)	–	–	–	–	–	–	Hydrolysis rate [8]: 0.1; Hydrolysis rate [9]: 0.5; Hydrolysis rate [10]: 1.5; Hydrolysis rate [13]: 6.1; Hydrolysis rate [19]: 0.1
CO/N=C(\C(=O)N[C@@H]1C(=O)N2C(C(=O)[O-])=C(C[n+]3cccc4ccsc43)CS[C@H]12)c1csc(N)n1	0.03 (≈ 0.0565 µM)	4 (≈ 7.54 µM)	128 (≈ 241 µM)	2 (≈ 3.77 µM)	1 (≈ 1.88 µM)	8 (≈ 15.1 µM)	4 (≈ 7.54 µM)	0.03 (≈ 0.0565 µM)	0.03 (≈ 0.0565 µM)	0.125 (≈ 0.236 µM)	4 (≈ 7.54 µM)	0.03 (≈ 0.0565 µM)	0.06 (≈ 0.113 µM)	0.06 (≈ 0.113 µM)	0.05	4 (≈ 7.54 µM)	1 (≈ 1.88 µM)	0.8	13.5	0.015 (≈ 0.0283 µM)	Hydrolysis rate [8]: 0; Hydrolysis rate [9]: 0.5; Hydrolysis rate [10]: 1.5; Hydrolysis rate [13]: 9.6; Hydrolysis rate [19]: 0.1
CO/N=C(\C(=O)N[C@@H]1C(=O)N2C(C(=O)[O-])=C(C[n+]3cccc4c(N)cccc43)CS[C@H]12)c1csc(N)n1	0.015 (≈ 0.0278 µM)	2 (≈ 3.71 µM)	128 (≈ 237 µM)	2 (≈ 3.71 µM)	1 (≈ 1.85 µM)	2 (≈ 3.71 µM)	8 (≈ 14.8 µM)	0.015 (≈ 0.0278 µM)	< 0.008	0.06 (≈ 0.111 µM)	2 (≈ 3.71 µM)	0.015 (≈ 0.0278 µM)	0.015 (≈ 0.0278 µM)	0.06 (≈ 0.111 µM)	< 0.03	2 (≈ 3.71 µM)	0.5 (≈ 0.927 µM)	0.2	6	0.03 (≈ 0.0556 µM)	Hydrolysis rate [8]: 0.6; Hydrolysis rate [9]: 0.7; Hydrolysis rate [10]: 6.8; Hydrolysis rate [13]: 0.2; Hydrolysis rate [19]: 1.1
CO/N=C(\C(=O)N[C@@H]1C(=O)N2C(C(=O)[O-])=C(C[n+]3ccc4nc(C)n(C)c4c3)CS[C@H]12)c1csc(N)n1	0.015 (≈ 0.0276 µM)	2 (≈ 3.69 µM)	128 (≈ 236 µM)	–	2 (≈ 3.69 µM)	8 (≈ 14.7 µM)	4 (≈ 7.37 µM)	0.015 (≈ 0.0276 µM)	0.015 (≈ 0.0276 µM)	–	2 (≈ 3.69 µM)	0.015 (≈ 0.0276 µM)	0.015 (≈ 0.0276 µM)	–	–	–	–	–	–	–	RAP [26]: 2
CO/N=C(\C(=O)N[C@@H]1C(=O)N2C(C(=O)[O-])=C(C[n+]3cccc4ccc(O)cc43)CS[C@H]12)c1csc(N)n1	0.06 (≈ 0.111 µM)	16 (≈ 29.6 µM)	> 128	8 (≈ 14.8 µM)	4 (≈ 7.4 µM)	32 (≈ 59.2 µM)	8 (≈ 14.8 µM)	0.03 (≈ 0.0555 µM)	0.03 (≈ 0.0555 µM)	0.25 (≈ 0.462 µM)	4 (≈ 7.4 µM)	0.06 (≈ 0.111 µM)	0.125 (≈ 0.231 µM)	0.5 (≈ 0.925 µM)	0.05	16 (≈ 29.6 µM)	4 (≈ 7.4 µM)	4	> 50	0.06 (≈ 0.111 µM)	–
CO/N=C(\C(=O)N[C@@H]1C(=O)N2C(C(=O)[O-])=C(C[n+]3ccc4c(c3)nc(C)n4C)CS[C@H]12)c1csc(N)n1	0.008 (≈ 0.0147 µM)	4 (≈ 7.37 µM)	128 (≈ 236 µM)	–	2 (≈ 3.69 µM)	8 (≈ 14.7 µM)	4 (≈ 7.37 µM)	0.008 (≈ 0.0147 µM)	0.008 (≈ 0.0147 µM)	–	2 (≈ 3.69 µM)	0.008 (≈ 0.0147 µM)	0.008 (≈ 0.0147 µM)	–	–	–	–	–	–	–	RAP [26]: 1
CCC(CC)c1cc[n+](CC2=C(C(=O)[O-])N3C(=O)[C@@H](NC(=O)/C(=N\OC)c4csc(N)n4)[C@H]3SC2)cc1	0.125 (≈ 0.23 µM)	16 (≈ 29.4 µM)	> 128	4 (≈ 7.34 µM)	2 (≈ 3.67 µM)	64 (≈ 118 µM)	16 (≈ 29.4 µM)	0.03 (≈ 0.0551 µM)	< 0.008	0.5 (≈ 0.918 µM)	8 (≈ 14.7 µM)	0.015 (≈ 0.0275 µM)	0.06 (≈ 0.11 µM)	0.5 (≈ 0.918 µM)	0.5	64 (≈ 118 µM)	4 (≈ 7.34 µM)	2.5	11	0.125 (≈ 0.23 µM)	–
